The term Ki denotes the dissociation constant of the complex between target and ligand, obtained from inhibition or displacement. Read a low Ki as higher affinity. Usually inhibition stands for the drop in the measured response relative to a control, in per cent.

One experiment deals with T1, Adenosine receptor A3 (Homo sapiens, UniProt P0DMS8).
T1 sequence (P0DMS8 whole entry): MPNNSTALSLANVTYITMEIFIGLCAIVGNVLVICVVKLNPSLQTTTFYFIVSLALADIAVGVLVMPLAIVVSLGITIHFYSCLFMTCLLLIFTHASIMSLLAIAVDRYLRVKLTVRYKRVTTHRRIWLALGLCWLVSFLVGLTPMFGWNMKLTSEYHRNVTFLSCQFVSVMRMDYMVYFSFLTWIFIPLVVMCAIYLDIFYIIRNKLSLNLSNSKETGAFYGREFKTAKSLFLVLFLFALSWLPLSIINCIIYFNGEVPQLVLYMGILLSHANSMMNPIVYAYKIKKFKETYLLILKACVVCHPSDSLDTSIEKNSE
Put plainly: biochemical. It counts as cell-based, CHO.

Experiment [1] has as its target T2, Adenosine receptor A2a (Homo sapiens, UniProt P29274). The experiment is classed as cell-based, CHO.
Experiment [2] addresses T3, Adenosine receptor A1 (Homo sapiens, UniProt P30542).
T3 sequence (P30542 whole entry): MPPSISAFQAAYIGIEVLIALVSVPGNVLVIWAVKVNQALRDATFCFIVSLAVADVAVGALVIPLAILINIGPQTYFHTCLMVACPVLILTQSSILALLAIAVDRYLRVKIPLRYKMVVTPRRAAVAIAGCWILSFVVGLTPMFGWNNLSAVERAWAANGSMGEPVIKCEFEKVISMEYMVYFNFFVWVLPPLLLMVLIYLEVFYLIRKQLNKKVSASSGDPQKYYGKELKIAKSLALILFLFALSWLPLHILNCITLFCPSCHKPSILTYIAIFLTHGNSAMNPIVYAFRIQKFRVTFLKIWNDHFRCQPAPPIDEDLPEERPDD
The experiment is classed as cell-based, CHO.

The target of experiment [3] is T3, Adenosine receptor A1. Put plainly: Percent inhibition of [3H]-DPCPX binding to human adenosine A1 receptor expressed in CHO cells at 10 uM. It counts as cell-based. The essentials:
(§1)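 Test ligand at a single 10 μM was run against 0.5 nM [3H]DPCPX on membranes (20 μg protein) from CHO cells stably expressing human A1 receptor, in 50 mM Tris-HCl, pH 7.4, for 60 min at 25°C. Nonspecific binding was defined with 10 μM NECA. Filtration was on GF/B, with scintillation counting. Results are percent displacement of radioligand.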

Experiment [4] has as its target T2, Adenosine receptor A2a. The experiment in a line: Percent inhibition of […] binding to human adenosine A2A receptor expressed in CHO cells at 10 uM. The experiment is classed as cell-based.
The target in experiment [5] is T3, Adenosine receptor A1. Put plainly: (§2) Percent inhibition of [3H]DPCPX binding to human adenosine A1 receptor expressed in CHO cells at 10 uM. It counts as cell-based. The essentials:
as §1

Experiment [6] addresses T4, Adenosine receptor A1 (Homo sapiens) (UniProt P30542).
T4 sequence (whole entry): T3 sequence (P30542 whole entry)
The experiment is described as §2. The experiment is classed as cell-based. The essentials:
as §1

Experiment [7] deals with T2, Adenosine receptor A2a. The experiment in a line: Percent inhibition of [3H]-ZM241385 binding to human adenosine A2A receptor expressed in CHO cells at 10 uM.
Experiment [8] has as its target T3, Adenosine receptor A1. Put plainly: Binding affinity for human adenosine A1 receptor. The essentials: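 Membranes from CHO cells stably expressing human A1 receptor (20 μg protein) were incubated with 0.5 nM [3H]DPCPX in 50 mM Tris-HCl, pH 7.4, for 60 min at 25°C. Nonspecific binding was defined with 10 μM NECA. Bound label was collected by GF/B filtration and counted by scintillation.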

T2 sequence (P29274 whole entry): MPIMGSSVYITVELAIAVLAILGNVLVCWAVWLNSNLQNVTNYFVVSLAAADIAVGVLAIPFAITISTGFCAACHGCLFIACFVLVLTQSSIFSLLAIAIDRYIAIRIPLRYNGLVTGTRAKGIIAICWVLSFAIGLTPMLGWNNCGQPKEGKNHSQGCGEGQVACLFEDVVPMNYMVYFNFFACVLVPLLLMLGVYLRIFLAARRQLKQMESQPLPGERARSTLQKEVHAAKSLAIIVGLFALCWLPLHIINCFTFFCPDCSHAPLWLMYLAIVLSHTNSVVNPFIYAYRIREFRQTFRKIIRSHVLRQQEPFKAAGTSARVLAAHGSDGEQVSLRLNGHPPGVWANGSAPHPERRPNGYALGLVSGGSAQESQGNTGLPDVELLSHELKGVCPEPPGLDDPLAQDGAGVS

Regarding `Cn1cnc2c(NC3CCCCC3)nc(Nc3ccccc3)nc21`, the inhibition constant (Ki) on Adenosine receptor A3 came to 0.07 µM; on Adenosine receptor A2a [1], 1.2 µM; on Adenosine receptor A1 [2] it was 1.88 µM.

`c1ccc(Nc2nc3ncnc-3c(NC3CCCCCCC3)[nH]2)cc1`: the Ki on Adenosine receptor A3 was 0.34 µM; at Adenosine receptor A1 [3], 4.47 µM.

At Adenosine receptor A3, `c1ccc2cc(Nc3nc(NC4CCCCC4)c4[nH]cnc4n3)ccc2c1` yielded a Ki of 2.42 µM.

On Adenosine receptor A2a [4], `c1ccc(CCNc2nc(NC3CCCCC3)c3[nH]cnc3n2)cc1` yielded an inhibition of 46%. Besides, the inhibition constant Ki was 1.46 µM at Adenosine receptor A3 and 3.17 µM at Adenosine receptor A1 [5].

The compound `c1nc2nc(Nc3ccc(N4CCOCC4)cc3)nc(NC3CC4CCC3C4)c2[nH]1` (configuration not stated) showed a Ki at Adenosine receptor A3 of 0.122 µM.

With `c1ccc(Sc2nc3ncnc-3c(NC3CCCCC3)[nH]2)cc1`, the inhibition constant Ki at Adenosine receptor A3 is 0.134 µM.

With `CCNc1nc(NC2CCCCC2)c2[nH]cnc2n1`, the inhibition in experiment [6] turned out to be 51%; at Adenosine receptor A2a [7], 42%. Besides, the affinity on Adenosine receptor A3, expressed as Ki, was 1.12 µM.

As to `c1ccc2cc(Nc3nc4ncnc-4c(NC4CCCCC4)[nH]3)ccc2c1`, the inhibition was 39% in [6] and 52% on Adenosine receptor A2a [7].

With `c1ccc(Nc2nc(NC3CCCCCC3)c3[nH]cnc3n2)cc1`, the Ki is 0.042 µM on Adenosine receptor A3, 4.12 µM at Adenosine receptor A2a [1] and 1.72 µM on Adenosine receptor A1 [2].

On to `c1nc2nc(Nc3ccc(N4CCOCC4)cc3)nc(NC3CCCCC3)c2[nH]1` [REVERSINE], for which the Ki on Adenosine receptor A3 was 0.66 µM; at Adenosine receptor A2a [1], > 10 µM; on Adenosine receptor A1 [2], > 10 µM.

For the compound `c1nc2c(NC3CCCCC3)nc(Nc3ccc(N4CCCCC4)cc3)nc2[nH]1`, the inhibition at Adenosine receptor A2a [4] amounted to 50%; in experiment [6] it was 16%. On Adenosine receptor A3, the Ki came out at 1.57 µM.

In the case of `CCNc1[nH]c(Nc2ccc(N3CCOCC3)cc2)nc2ncnc1-2`, the inhibition worked out at 23% in experiment [6] and 16% at Adenosine receptor A2a [7]. The compound further displayed an inhibition constant Ki on Adenosine receptor A3 of 1.53 µM.

With `c1nc2nc(Nc3ccc(N4CCOCC4)cc3)[nH]c(NC3CCCC3)c-2n1`, the figures for the inhibition (in experiment [6]; at Adenosine receptor A2a [7]) were 22% and 20%, respectively. For the same compound, affinity on Adenosine receptor A3 was put at a Ki of 1.39 µM.

On to `c1nc2nc(Nc3ccc(N4CCOCC4)cc3)[nH]c(NC3CCC3)c-2n1`, for which the figures for the inhibition (in experiment [6]; at Adenosine receptor A2a [7]) were 29% and 18%, respectively. Further, at Adenosine receptor A3, the affinity corresponds to a Ki of 1.81 µM.

`c1nc2nc(Nc3ccc(N4CCOCC4)cc3)nc(NC3CC3)c2[nH]1`: the inhibition in experiment [6] came out at 22%; at Adenosine receptor A2a [7], 25%. For the same compound, on Adenosine receptor A3, the affinity, expressed as Ki, was 1.87 µM.

Regarding `CN(C)c1ccc(Nc2nc(NC3CCCCC3)c3[nH]cnc3n2)cc1`, the results for the Ki at Adenosine receptor A3, at Adenosine receptor A2a [1] and on Adenosine receptor A1 [2] were 0.07 µM, 6.1 µM and 3.9 µM, respectively.

For the compound `c1ccc(CNc2nc(NC3CCCCC3)c3[nH]cnc3n2)cc1`, the inhibition in experiment [6] came out at 42%; at Adenosine receptor A2a [7], 34%. On Adenosine receptor A3, this compound had an inhibitory constant (Ki) of 0.92 µM.

As to `c1nc2nc(Nc3ccc(N4CCOCC4)cc3)[nH]c(NC3CCCCCCC3)c-2n1`, the inhibition in [6] stood at 0%; on Adenosine receptor A2a [7], 17%. Moreover, the Ki on Adenosine receptor A3 turned out to be 2.77 µM.

`CC(C)N(C)c1nc2c(NC3CC4CC3CC4O)ncnc2n1C` (configuration not stated) displayed a Ki on Adenosine receptor A1 [8] of 0.0017 µM.

Turning to `c1ccc(Oc2nc(NC3CC4CCC3C4)c3nc[nH]c3n2)cc1` (configuration not stated), the Ki worked out at 0.074 µM on Adenosine receptor A3 and 1.47 µM at Adenosine receptor A1 [2]. This compound came in with an inhibition on Adenosine receptor A2a [7] of 25%.

As for `c1ccc(-c2ccc(Nc3nc4ncnc-4c(NC4CCCCC4)[nH]3)cc2)cc1`, the inhibition in experiment [6] is 14%; on Adenosine receptor A2a [7], 22%. At Adenosine receptor A3, this compound came in with a Ki of 5.4 µM.

As to `Cn1cnc2c(NC3CCCCCC3)nc(Nc3ccccc3)nc21`, the values for the inhibition constant Ki at Adenosine receptor A3, on Adenosine receptor A2a [1] and on Adenosine receptor A1 [2] were 0.96 µM, 2.95 µM and 1.94 µM, respectively.

For the compound `c1ccc(Nc2nc3ncnc-3c(NC3CCCCC3)[nH]2)cc1`, the Ki on Adenosine receptor A3 came to 0.051 µM; at Adenosine receptor A1 [5] it was 2.73 µM; on Adenosine receptor A2a [1], 1.7 µM.

With `c1nc2nc(Nc3ccc(N4CCOCC4)cc3)[nH]c(NC3CCCCCC3)c-2n1`, the inhibition in experiment [6] was 6%; at Adenosine receptor A2a [7], 38%. The same compound had an inhibition constant (Ki) at Adenosine receptor A3 of 0.42 µM.

Values taken from ChEMBL document CHEMBL1140335, “"Reversine" and its 2-substituted adenine derivatives as potent and selective A3 adenosine receptor antagonists” (J Med Chem, 2005).
